Type in all cases: functional
The subject of assay [1] is Staphylococcus aureus. Description: Antimicrobial activity against methicillin-resistant Staphylococcus aureus XU212. In short, it runs like this:
(§1)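 Broth microdilution MIC per NCCLS guidelines, at least in duplicate, in cation-adjusted Mueller-Hinton broth (20 mg/L Ca2+, 10 mg/L Mg2+). Strains grown on nutrient agar first. Inoculum 5×10^5 cfu prepared in 0.9% saline against a McFarland standard. Compounds dissolved in DMSO, 2-fold serial dilutions, final 1–512 µg/mL (DMSO ≤3.125% v/v). MIC taken as lowest concentration with no visible growth.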

Assay [2] deals with Staphylococcus aureus. In words: Antimicrobial activity against Staphylococcus aureus ATCC 25923. Put shortly: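 Broth microdilution MIC per NCCLS guidelines, at least in duplicate. Inoculum 5×10^5 cfu prepared in 0.9% saline against a McFarland standard. Cation-adjusted Mueller-Hinton broth with 20 mg/L Ca2+ and 10 mg/L Mg2+. Compounds dissolved in DMSO, then 2-fold serial dilutions, final 1–512 μg/mL; DMSO at most 3.125% v/v. MIC is the lowest concentration giving no visible growth.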

For another assay, the system named is KB. Description: Cytotoxicity against human KB cells after 72 hrs. Particulars: read-out: ED50 (the source's name). Put shortly: (§2)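 Cells grown in RPMI 1640 with 10% fetal bovine serum at 37 °C, 5% CO2, humidified. Log-phase cells treated in triplicate with test samples at 0.16–20 μg/mL for 72 h. Growth read by the NCI sulforhodamine method. ED50 is the dose inhibiting 50% of control growth, estimated from a semilog plot of concentration against percentage of viable cells.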

Another assay concerns HEp-2. In words: Cytotoxicity against human Hep2 cells after 72 hrs. Conditions: HEp-2, 72 h, read-out: ED50 (the source's name). Put shortly: as §2
The subject of another assay is HeLa. In words: Cytotoxicity against human HeLa cells after 72 hrs. Conditions: read-out: ED50 (the source's name). Put shortly: as §2
In assay [3] the test system is Staphylococcus aureus. Description: Antimicrobial activity against epidemic methicillin-resistant Staphylococcus aureus 15 containing mecA gene. Put shortly: as §1
For assay [4], the system named is Staphylococcus aureus. Description: Antimicrobial activity against multidrug-resistant Staphylococcus aureus over expressing NorA MDR efflux pump. In short, it runs like this:
as §1

In brackets after ≈: the same amount, converted by molar mass.

For `CCCCC[C@H]1CCCCCCCCCC(=O)O[C@H]2[C@@H](O)[C@H](O[C@H]3[C@H](O1)O[C@H](C)[C@H](O)[C@@H]3O)O[C@@H](C)[C@@H]2O[C@@H]1O[C@@H](C)[C@H](O[C@@H]2O[C@@H](C)[C@H](OC(=O)[C@@H](C)CC)[C@@H](O)[C@H]2O)[C@@H](O[C@@H]2O[C@@H](C)[C@H](O)[C@@H](O)[C@H]2O)[C@H]1OC(=O)CCCCCC[C@H](O)CCCC` [MURUCOIDIN X], the minimum inhibitory concentration (MIC) against Staphylococcus aureus [1], against Staphylococcus aureus [2], against Staphylococcus aureus [3] and in the assay with Staphylococcus aureus [4] was over 512 µg/mL throughout. In addition, the EC50 is 15.7 µg/mL (≈ 12.4 µM) with KB, over 20 µg/mL in the assay on HEp-2 and over 20 µg/mL with HeLa.

As for `CCn1cc(C(=O)O)c(=O)c2cc(F)c(N3CCNCC3)cc21` [NORFLOXACIN], the MIC against Staphylococcus aureus [1] was 512 µg/mL (≈ 1600 µM); against Staphylococcus aureus [2], over 512 µg/mL; against Staphylococcus aureus [3] it was 256 µg/mL (≈ 802 µM); in the assay on Staphylococcus aureus [4], 32 µg/mL (≈ 100 µM). In addition, in the assay on HEp-2, the EC50 was over 20 µg/mL.

`CCCCC[C@H]1CCCCCCCCCC(=O)O[C@H]2[C@H](O[C@H]3[C@H](O1)O[C@H](C)[C@H](O)[C@@H]3O)O[C@@H](C)[C@H](O[C@@H]1O[C@@H](C)[C@H](O[C@@H]3O[C@@H](C)[C@H](OC(=O)[C@@H](C)CC)[C@@H](O)[C@H]3O)[C@@H](O[C@@H]3O[C@H](CO)[C@@H](O)[C@H](O)[C@H]3O)[C@H]1OC(=O)[C@@H](C)CC)[C@H]2O` [MURUCOIDIN IV]: the MIC against Staphylococcus aureus [1], in the assay on Staphylococcus aureus [2], against Staphylococcus aureus [3] and with Staphylococcus aureus [4] was over 512 µg/mL throughout. Moreover, the values for the EC50 in the assay on KB, in the assay on HEp-2 and with HeLa were 15 µg/mL (≈ 12.8 µM), 4 µg/mL (≈ 3.42 µM) and over 20 µg/mL, respectively.

For the compound `CCCCC[C@H]1CCCCCCCCCC(=O)O[C@H]2[C@H](O)[C@@H](CO)O[C@@H](O[C@H]3[C@H](O1)O[C@H](C)[C@@H](O)[C@@H]3O)[C@@H]2O[C@@H]1O[C@@H](C)[C@H](OC(=O)[C@@H](C)CC)[C@@H](O[C@@H]2O[C@@H](C)[C@H](O)[C@@H](O)[C@H]2O)[C@H]1OC(=O)[C@@H](C)CC` [TRICOLORIN E], the minimum inhibitory concentration (MIC) in the assay with Staphylococcus aureus [1] was 8 µg/mL (≈ 7.82 µM); in the assay with Staphylococcus aureus [2] it was 16 µg/mL (≈ 15.6 µM); with Staphylococcus aureus [3], 8 µg/mL (≈ 7.82 µM); in the assay on Staphylococcus aureus [4] it was 8 µg/mL (≈ 7.82 µM). Moreover, the EC50 with KB, with HEp-2 and in the assay on HeLa was over 20 µg/mL throughout.

Regarding `CCCCC[C@H]1CCCCCCCCCC(=O)O[C@H]2[C@H](O[C@H]3[C@H](O1)O[C@H](C)[C@H](O)[C@@H]3O)O[C@@H](C)[C@H](O[C@@H]1O[C@@H](C)[C@H](O[C@@H]3O[C@@H](C)[C@H](OC(=O)[C@@H](C)CC)[C@@H](O)[C@H]3O)[C@@H](O[C@@H]3O[C@@H](C)[C@H](O)[C@@H](O)[C@H]3O)[C@H]1OC(=O)[C@@H](C)CC)[C@H]2O` [MURUCOIDIN III], the MIC in the assay on Staphylococcus aureus [1], against Staphylococcus aureus [2], in the assay with Staphylococcus aureus [3] and with Staphylococcus aureus [4] was over 512 µg/mL each time. Also, the EC50 was 15.4 µg/mL (≈ 13.4 µM) with KB, 10.7 µg/mL (≈ 9.28 µM) in the assay with HEp-2 and over 20 µg/mL in the assay on HeLa.

Turning to `CC[C@]1(O)C[C@@H]2CN(CCc3c([nH]c4ccccc34)[C@@](C(=O)OC)(c3cc4c(cc3OC)N(C)[C@H]3[C@@](O)(C(=O)OC)[C@H](OC(C)=O)[C@]5(CC)C=CCN6CC[C@]43[C@@H]65)C2)C1` [VINBLASTINE], the EC50 in the assay on KB, in the assay on HEp-2 and in the assay on HeLa was over 20 µg/mL each time.

Take `CN(C)[C@@H]1C(O)=C(C(N)=O)C(=O)[C@@]2(O)C(O)=C3C(=O)c4c(O)cccc4[C@@](C)(O)[C@H]3C[C@@H]12` [TETRACYCLINE]: the MIC against Staphylococcus aureus [1] was 512 µg/mL (≈ 1150 µM); in the assay with Staphylococcus aureus [2] it was over 512 µg/mL; against Staphylococcus aureus [3], 256 µg/mL (≈ 576 µM); in the assay on Staphylococcus aureus [4], 32 µg/mL (≈ 72 µM).

`COC(=O)[C@H]1[C@H]2C[C@@H]3c4[nH]c5cc(OC)ccc5c4CCN3C[C@H]2C[C@@H](OC(=O)c2cc(OC)c(OC)c(OC)c2)[C@@H]1OC` [RESERPINE]: the EC50 with HEp-2 was over 20 µg/mL.

A word on the MIC: it is the smallest concentration in the dilution series that meets the test's criterion for growth inhibition. Low values mean inhibition by little substance, high ones a need for much substance.
